TPT1 inhibitor = Candida albicans TPT1 enzyme inhibitors, primary screen, biochemical, fluorescence polarization | tRNA 2'-phosphotransferase TPT1 (Candida albicans SC5314) | recombinant caTPT1, FP RNA substrate dephosphorylation | inhibition, % at 5 µM | 300,000 compounds, 0.81% hits;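 active means inhibition above the mean of all tested compounds plus 3 SD, set per screening campaign, cut at about 24% in these data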
HNF4A DNA FP = change in binding of human HNF4A to DNA, primary screen, biochemical, fluorescence polarization, FITC-DNA; activity change, % at 10 µM; 360,000 compounds, 0.3% hits; 1 h; Hepatocyte nuclear factor 4-alpha (Homo sapiens), P41235; AID 1224865, 2016; in the data active means activity change above about 30%, passing the limit was not always enough
Rpn11 inh = Rpn11 (PSMD14) deubiquitinase inhibitors, primary screen, biochemical, fluorescence polarization, uHTS; human 26S proteasome, Ub4-pepOG fluorescence polarization; 20S core pre-blocked with epoxomicin; inhibition, % at 20 µM; 360,000 compounds, 0.59% hits;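 active means inhibition at 20 µM, scaled to each plate's controls, above about 33%, limit read from the data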
Target sequence (O00487 whole entry, looked up): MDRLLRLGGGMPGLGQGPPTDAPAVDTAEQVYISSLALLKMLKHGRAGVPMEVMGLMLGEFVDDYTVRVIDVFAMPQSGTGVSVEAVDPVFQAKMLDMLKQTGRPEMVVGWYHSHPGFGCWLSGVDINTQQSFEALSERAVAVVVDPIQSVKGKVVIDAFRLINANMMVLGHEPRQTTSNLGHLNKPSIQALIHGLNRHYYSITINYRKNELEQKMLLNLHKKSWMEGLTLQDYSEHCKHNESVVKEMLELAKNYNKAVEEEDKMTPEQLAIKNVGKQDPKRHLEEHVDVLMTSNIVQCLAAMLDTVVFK
SENP1 FRET inh = human SENP1 catalytic domain inhibitors, primary screen, biochemical, FRET, uHTS | Sentrin-specific protease 1 (Homo sapiens), Q9P0U3 | recombinant SENP1 catalytic domain, CyPet-SUMO1-YPet FRET cleavage | inhibition, % at 10 µM | 360,000 compounds, 0.21% hits | AID 624204, 2012;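 active means inhibition at least 30% at 10 µM, raw YFP signal under a set limit, fluorescence ratio 0.5 to 1.5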
Target sequence (Q9P0U3 419-644 limits assumed): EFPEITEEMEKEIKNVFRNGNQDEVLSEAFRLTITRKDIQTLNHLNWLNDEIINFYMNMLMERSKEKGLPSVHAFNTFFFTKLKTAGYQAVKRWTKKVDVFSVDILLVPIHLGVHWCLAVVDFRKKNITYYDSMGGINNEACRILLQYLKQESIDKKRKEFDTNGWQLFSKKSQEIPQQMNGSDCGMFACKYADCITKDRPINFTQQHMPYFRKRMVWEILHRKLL
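Test system: human SENP1 catalytic domain; medium: Tris pH 8 buffer plus EDTA, NaCl, BME, BSA, NP40, catalase; incubation: 50 min reaction at room temperature; technique: FRET, CFP and YFP emission; controls: no-enzyme low control and enzyme-plus-DMSO high control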
CSN deneddyl inh = inhibitors of CSN-mediated cullin deneddylation, primary screen, biochemical, fluorescence polarization, uHTS; COP9 signalosome complex subunit 5 (Homo sapiens), Q92905; Purified CSN, SCF-Nedd8-OG deneddylation; inhibition, % at 12.5 µM; 360,000 compounds, 0.38% hits;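 active means pattern-corrected inhibition above about 35%, with an unprinted fluorescence ratio check between 0.5 and 1.5, limit read from the data, passing the limit was not always enough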
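Schedule: reaction 90 min, room temperature / Assay system: HEK293T-derived human Csn5 enzyme / Input: Csn5 at 0.24 nM final / Measure: inhibition of Csn5 cleavage, % / Control set: substrate-only high control, full reaction low control / Technique: fluorescence polarization of the substrate / Buffer or medium: Tris/NaCl/DTT buffer, pH 7.5 / Reagent: SCFSkp2-Nedd8OG substrate at 10 nM final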
TPT1 inh confirm = Candida albicans TPT1 inhibitors, confirmation, biochemical, fluorescence polarization, triplicate | inhibition, % at 5 µM | recombinant caTPT1, RNase T1 coupled | shares compounds with TPT1 inhibitor | 2,400 compounds, 74% hits;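 active means inhibition above the primary screen limit, the mean inhibition of all tested compounds plus 3 SD, cut at about 25% in these data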
RNase T1 counter = RNase T1 inhibitors, counter-screen for TPT1 inhibitor project, biochemical, fluorescence polarization | shares compounds with TPT1 inhibitor | RNase T1 cleavage, 1536-well | inhibition, % at 5 µM | 2,400 compounds, 83% hits;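 active means inhibition above the solvent-only control well mean plus 3 SD, limit set per screening run, cut at about 23% in these data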;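 further: inhibitors block cleavage so intact labeled substrate keeps polarization high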
Target sequence (P00651 whole entry, looked up): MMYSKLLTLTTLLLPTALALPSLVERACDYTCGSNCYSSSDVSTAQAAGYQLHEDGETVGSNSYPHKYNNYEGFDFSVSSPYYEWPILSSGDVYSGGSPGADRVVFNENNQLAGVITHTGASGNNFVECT
Rpn11 inh conf = Rpn11 (PSMD14) deubiquitinase inhibitors, confirmation, biochemical, fluorescence polarization, single concentration; shares compounds with Rpn11 inh; purified human 26S proteasome, Ub4-pepOG fluorescence polarization; proteasome pretreated with epoxomicin; inhibition, % at 20 µM; 1,900 compounds, 29% hits; AID 602318, 2012
MMP-2 inh = MMP-2 enzyme inhibition, confirmation, counter-screen for RPN11 inhibitor project, biochemical, fluorescence, single concentration; recombinant MMP-2, FRET peptide cleavage fluorescence; 1,900 compounds, 4% hits; shares compounds with Rpn11 inh; inhibition, % at 20 µM;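 further: human MMP-2 activated beforehand with APMA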
Thrombin FP = bovine thrombin protease inhibition, confirmation, counter-screen for Rpn11 inhibitor project, biochemical, fluorescence polarization, single concentration. bovine thrombin cleavage of Ub4-pepOG. 1,900 compounds, 13% hits. shares compounds with Rpn11 inh. inhibition, % at 20 µM. AID 602333, 2012;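 active means mean inhibition at least 40% at 20 µM, or signal 3 deviations below plate average, so some actives read negative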
Numbers stand for hits; . = inactive; / = no result given; + = active, no number. Sampled rows, rich in hits. Any-hit rate of the full collection: about 1.6%. Unless noted, no stated cut-off is given here; in the data, active means inhibition above about 40%; inactive means the rest.

SMILES	TPT1 inhibitor	HNF4A DNA FP	Rpn11 inh	SENP1 FRET inh	CSN deneddyl inh	TPT1 inh confirm	RNase T1 counter	Rpn11 inh conf	MMP-2 inh	Thrombin FP
Nc1c(Cl)cc2c(c1Br)Cc1ccccc1-2	/	.	.	.	.	/	/	/	/	/
CC(C)Cc1ccccc1O	.	/	/	/	/	/	/	/	/	/
CCOc1ccc(S(=O)(=O)N2CCCCC2)cc1NC(=O)CN1C(=O)NC(C)(c2ccc(C)cc2)C1=O (centres undefined)	.	.	.	.	.	/	/	/	/	/
CCN(CC)c1ccc(/C=N/OCC(=O)Nc2cccc(C)c2)cc1	34	.	/	.	.	43	56	/	/	/
COc1ccccc1NC(=O)CSc1nc(N)c(C#N)cc1C#N	32.2	.	49.8	.	.	38.7	50.2	70.7	.	47.3
CCOC(=O)NC(=O)/C(C#N)=C/c1ccc(N(C)C)cc1	99.2	56.4	126.5	.	.	115.5	124.5	116.7	.	98.0
O=C(c1ccccc1)c1ccc(OCC(O)CNCc2ccc(Cl)cc2)cc1 (centres undefined)	.	.	.	.	.	/	/	/	/	/
Cc1cc(-c2nnc(CCC(=O)NC(C)(C)C34CC5CC(CC(C5)C3)C4)o2)no1	.	.	.	.	.	/	/	/	/	/
CCC(=O)Nc1cc2c3c(c1)CCC(=O)N3CCC2	.	.	.	.	.	/	/	/	/	/
Cc1c(Cl)cccc1NC(=O)CCC(=O)NNC(=O)c1ccco1	.	.	.	.	.	/	/	/	/	/
Cc1cc(C)c2nc(NNC(=O)c3cc(=O)c4ccccc4o3)sc2c1	24.9	.	47.2	.	.	27.1	40.8	.	.	.
O=C(/C=C/c1cccs1)c1cc(Cl)ccc1O	.	.	.	.	.	/	/	/	/	/
COc1cc(/C=C2\SC(=S)N(NS(=O)(=O)c3ccccc3)C2=O)ccc1O	31	.	78	75	.	34	42	50	.	52
CCC1=[N+](CC(=O)c2ccc(C)cc2)CCn2cccc21	61	.	75	.	.	.	.	.	.	.
ON=Cc1ccnc2ccccc12	/	.	.	.	.	/	/	/	/	/
Cc1cccc(C(=O)OCC(=O)NN2C(=O)NC3(CCC(C)CC3)C2=O)c1O (centres undefined)	.	.	.	.	.	/	/	/	/	/
Cc1cc(C=C2C(=O)c3ccccc3C2=O)c(C)n1-c1ccc(C(=O)O)cc1	27	.	40	.	.	35	47	.	.	.
O=C(CSc1nnc(COc2ccccc2)o1)N1CCCCC1	.	.	.	.	.	/	/	/	/	/
O=C(Nc1ccc(S(=O)(=O)Nc2ncccn2)cc1)c1nn(Cc2ccccc2)c(=O)c2ccccc12	.	.	.	.	.	/	/	/	/	/
C=CCN=C1S/C(=C\c2ccc(N(C)C)cc2)C(=O)N1CC=C	43.9	36.4	92.2	.	.	49.7	63.3	.	.	.
CCc1ccc([C@@H]2C[C@H]3[C@@H](CN2S(=O)(=O)c2ccc(C)cc2)C(=O)C[C@@H](c2ccc(C)cc2)N3S(=O)(=O)c2ccc(C)cc2)cc1	/	.	.	.	.	/	/	/	/	/
Cc1cccc(NC(=S)NC2CC3C=CC2C3)c1 (centres undefined)	.	.	.	.	.	/	/	/	/	/
CN1CCc2c(sc3c2C(=O)NC(c2cn(Cc4ccccc4)c4ccccc24)N3)C1 (centres undefined)	67	52	57	.	.	75	85	59	.	41
O=[N+]([O-])c1nccn1C1C=CC(O)C(CO)O1 (centres undefined)	/	.	/	.	.	/	/	/	/	/
CN1CCN(/N=C/c2ccc(-c3ccc([N+](=O)[O-])cc3Cl)o2)CC1	29.6	.	59.8	79.4	.	35.4	48.7	.	.	.
SMILES	TPT1 inhibitor	HNF4A DNA FP	Rpn11 inh	SENP1 FRET inh	CSN deneddyl inh	TPT1 inh confirm	RNase T1 counter	Rpn11 inh conf	MMP-2 inh	Thrombin FP
N#Cc1c(-c2cccs2)nc(SCC(=O)c2cccs2)[nH]c1=O	39.8	.	46.9	.	.	.	29.7	68.4	.	44.1
COc1cc(/C=c2\sc3n(c2=O)C(c2ccccc2)C(c2ccccc2)=NN=3)ccc1O (centres undefined)	35	.	43	.	.	50	56	.	.	.
ClCC1NCC(c2ccccc2Cl)c2c1[nH]c1ccccc21 (centres undefined)	89	.	72	.	.	.	.	.	.	.
COCCn1c(SCC(=O)N2CCCC2=O)nnc1-c1ccncc1	/	.	.	.	.	/	/	/	/	/
CCn1c(SCC(=O)c2c[nH]c3ccccc23)nnc1-c1cccs1	25.2	.	45.8	.	.	24.9	35.1	78.5	.	44.1
COc1ccccc1NC(=O)C1=C(C)NC(SCC(=O)Nc2ccc(C(=O)O)cc2)=C(C#N)C1c1cccs1 (centres undefined)	.	.	.	.	.	/	/	/	/	/
Nc1nc(-c2ccccc2)c(-c2ccccc2)n1N	50.9	.	55.9	.	.	29.1	38.1	.	.	.
CCCCN1CC(COCc2ccccc2)Oc2ccccc2S1(=O)=O (centres undefined)	/	.	.	.	.	/	/	/	/	/
Cc1cccc(N=C2NC(=O)/C(=C/c3cccnc3)S2)c1	.	.	.	.	.	/	/	/	/	/
COc1cccc(C2CCCCN2Cc2nc(-c3ccc(C)o3)oc2C)c1 (centres undefined)	27.2	.	.	.	.	30.6	40.9	/	/	/
COc1cc(/C=C2/SC(=S)N(c3c(C)n(C)n(-c4ccccc4)c3=O)C2=O)ccc1O	29	.	100	46	.	29	42	63	.	43
Cc1ccc(-c2ccc(/C=C3\SC(N4CCOCC4)=NC3=O)o2)cc1	47.5	50.5	59.9	.	.	52.2	62.5	47.9	.	.
